Results from ChEMBL document CHEMBL1914423, “New imidazo[2,1-b]thiazole derivatives: synthesis, in vitro anticancer evaluation, and in silico studies” (Eur J Med Chem, 2011).

Assays:
[1] = Antiproliferative activity against human A375P cells after 48 hrs by MTT assay; type: functional, cell-based
How it was run: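 A375P cells in DMEM with 10% FBS at 37 °C, 5% CO2. Seeded at 5×10³ cells/well, held 24 h, then treated with 12-point 3-fold serial dilutions for 48 h. Viability by MTT reduction. IC50 values are means of triplicate experiments.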

HL-60(TB) = test: Anticancer activity against human HL-60(TB) cells assessed as cell growth at 10^-5 M after 48 hrs by SRB assay; type: functional; conditions: HL-60, 48 h, read-out: Activity
How it was run: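 NCI-60 single-dose screen. Cells in RPMI 1640 with 5% FBS and 2 mM L-glutamine were plated at 5000–40,000 cells/well and preincubated 24 h at 37 °C before one compound concentration. Time-zero plates were TCA-fixed at drug addition. For suspension cells, settled cells were fixed with cold TCA, then SRB-stained and read at 515 nm. Percent growth was calculated from time-zero, control and treated absorbances.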

MOLT-4 = test: Anticancer activity against human MOLT4 cells assessed as cell growth at 10^-5 M after 48 hrs by SRB assay; type: functional; conditions: MOLT-4, 48 h, read-out: Activity
SR = test: Anticancer activity against human SR cells assessed as cell growth at 10^-5 M after 48 hrs by SRB assay; type: functional; conditions: read-out: Activity
How it was run: (§1)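 NCI-60 single-dose screen: cells in RPMI 1640 with 5% FBS and 2 mM L-glutamine, plated at 5000–40,000 cells/well by doubling time, and preincubated 24 h at 37 °C. Compound given at one concentration from DMSO stock. Cells TCA-fixed and SRB-stained, absorbance at 515 nm. Percent growth relative to time-zero and untreated controls; inhibition % = 100 − growth %.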

EKVX = test: Anticancer activity against human EKVX cells assessed as cell growth at 10^-5 M after 48 hrs by SRB assay; type: functional; conditions: read-out: Activity
How it was run: (§2)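 NCI-60 single-dose screen at one concentration. Cells grown in RPMI 1640 with 5% FBS and 2 mM L-glutamine, plated at 5000–40,000 cells/well, and pre-incubated 24 h at 37 °C in 5% CO2 before DMSO-dissolved drug was added. Cells fixed with TCA, SRB-stained, absorbance read at 515 nm. Percent growth calculated against time-zero and untreated control plates.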

HOP-92 = test: Anticancer activity against human HOP92 cells assessed as cell growth at 10^-5 M after 48 hrs by SRB assay; type: functional; conditions: HOP-92, 48 h, read-out: Activity; how it was run: as §2
NCI-H226 = test: Anticancer activity against human NCI-H226 cells assessed as cell growth at 10^-5 M after 48 hrs by SRB assay; type: functional; conditions: NCI-H226, 48 h, read-out: Activity
NCI-H322M = test: Anticancer activity against human NCI-H322M cells assessed as cell growth at 10^-5 M after 48 hrs by SRB assay; type: functional; conditions: read-out: Activity
HCT-116 = test: Anticancer activity against human HCT116 cells assessed as cell growth at 10^-5 M after 48 hrs by SRB assay; type: functional; conditions: HCT-116, 48 h, read-out: Activity; how it was run: as §2
HT-29 = test: Anticancer activity against human HT-29 cells assessed as cell growth at 10^-5 M after 48 hrs by SRB assay; type: functional; conditions: HT-29, 48 h, read-out: Activity; how it was run: as §2
SW-620 = test: Anticancer activity against human SW620 cells assessed as cell growth at 10^-5 M after 48 hrs by SRB assay; type: functional; conditions: SW-620, 48 h, read-out: Activity; how it was run: as §1
SF-268 = test: Anticancer activity against human SF268 cells assessed as cell growth at 10^-5 M after 48 hrs by SRB assay; type: functional; conditions: SF-268, 48 h, read-out: Activity
SF-295 = test: Anticancer activity against human SF295 cells assessed as cell growth at 10^-5 M after 48 hrs by SRB assay; type: functional; conditions: SF-295, 48 h, read-out: Activity
SNB-19 = test: Anticancer activity against human SNB19 cells assessed as cell growth at 10^-5 M after 48 hrs by SRB assay; type: functional; conditions: SNB-19, 48 h, read-out: Activity
LOX IMVI = test: Anticancer activity against human LOXIMVI cells assessed as cell growth at 10^-5 M after 48 hrs by SRB assay; type: functional; conditions: read-out: Activity; how it was run: as §2
M14 = test: Anticancer activity against human M14 cells assessed as cell growth at 10^-5 M after 48 hrs by SRB assay; type: functional; conditions: M14, 48 h, read-out: Activity; how it was run: as §2
SK-MEL-2 = test: Anticancer activity against human SK-MEL-2 cells assessed as cell growth at 10^-5 M after 48 hrs by SRB assay; type: functional; conditions: SK-MEL-2, 48 h, read-out: Activity
SK-MEL-5 = test: Anticancer activity against human SK-MEL-5 cells assessed as cell growth at 10^-5 M after 48 hrs by SRB assay; type: functional; conditions: SK-MEL-5, 48 h, read-out: Activity
UACC-62 = test: Anticancer activity against human UACC62 cells assessed as cell growth at 10^-5 M after 48 hrs by SRB assay; type: functional; conditions: UACC-62, 48 h, read-out: Activity; how it was run: as §1
OVCAR-4 = test: Anticancer activity against human OVCAR4 cells assessed as cell growth at 10^-5 M after 48 hrs by SRB assay; type: functional; conditions: OVCAR-4, 48 h, read-out: Activity
OVCAR-5 = test: Anticancer activity against human OVCAR5 cells assessed as cell growth at 10^-5 M after 48 hrs by SRB assay; type: functional; conditions: OVCAR-5, 48 h, read-out: Activity
ACHN = test: Anticancer activity against human ACHN cells assessed as cell growth at 10^-5 M after 48 hrs by SRB assay; type: functional; conditions: read-out: Activity; how it was run: as §2
CAKI-1 = test: Anticancer activity against human Caki1 cells assessed as cell growth at 10^-5 M after 48 hrs by SRB assay; type: functional; conditions: CAKI-1, 48 h, read-out: Activity; how it was run: as §2
UO-31 = test: Anticancer activity against human UO31 cells assessed as cell growth at 10^-5 M after 48 hrs by SRB assay; type: functional; conditions: UO-31, 48 h, read-out: Activity; how it was run: as §1
PC-3 = test: Anticancer activity against human PC3 cells assessed as cell growth at 10^-5 M after 48 hrs by SRB assay; type: functional; conditions: PC-3, 48 h, read-out: Activity
MCF7 = test: Anticancer activity against human MCF7 cells assessed as cell growth at 10^-5 M after 48 hrs by SRB assay; type: functional; conditions: MCF7, 48 h, read-out: Activity; how it was run: as §2
MDA-MB-231 = test: Anticancer activity against human MDA-MB-231 cells assessed as cell growth at 10^-5 M after 48 hrs by SRB assay; type: functional; conditions: MDA-MB-231, 48 h, read-out: Activity; how it was run: as §2
BT-549 = test: Anticancer activity against human BT549 cells assessed as cell growth at 10^-5 M after 48 hrs by SRB assay; type: functional; conditions: BT-549, 48 h, read-out: Activity; how it was run: as §2
T47D = test: Anticancer activity against human T47D cells assessed as cell growth at 10^-5 M after 48 hrs by SRB assay; type: functional; conditions: read-out: Activity; how it was run: as §1
MDA-MB-468 = test: Anticancer activity against human MDA-MB-468 cells assessed as cell growth at 10^-5 M after 48 hrs by SRB assay; type: functional; conditions: MDA-MB-468, 48 h, read-out: Activity

With `COc1cccc(-c2nc3sccn3c2-c2ccnc(NCCNC(=O)c3ccc(N4CCOCC4)c(C(F)(F)F)c3)n2)c1` the IC50 [1] was greater than 10 µM, the growth at 10 µM (HL-60(TB)) was 85.2% and the growth at 10 µM (MOLT-4) was 50.8%. It also gave a growth at 10 µM (SR) of 76.7%, a growth at 10 µM (EKVX) of 74.1% and a growth at 10 µM (HOP-92) of 85.1%. The growth at 10 µM (NCI-H226) was 85.4%, the growth at 10 µM (NCI-H322M) was 101% and the growth at 10 µM (HCT-116) was 82.6%. It also gave a growth at 10 µM (HT-29) of 50%, a growth at 10 µM (SW-620) of 108% and a growth at 10 µM (SF-268) of 89.7%. It also gave a growth at 10 µM (SF-295) of 69.2%, a growth at 10 µM (SNB-19) of 105% and a growth at 10 µM (LOX IMVI) of 73.5%. It also gave a growth at 10 µM (M14) of 62.1%, a growth at 10 µM (SK-MEL-2) of 86.5% and a growth at 10 µM (SK-MEL-5) of 57.2%. The growth at 10 µM (UACC-62) was 41.3%, the growth at 10 µM (OVCAR-4) was 102% and the growth at 10 µM (OVCAR-5) was 96.9%. It also gave a growth at 10 µM (ACHN) of 70.6%, a growth at 10 µM (CAKI-1) of 68.8% and a growth at 10 µM (UO-31) of 58.2%. It also gave a growth at 10 µM (PC-3) of 60.8%, a growth at 10 µM (MCF7) of 90.9% and a growth at 10 µM (MDA-MB-231) of 94.2%. It also gave a growth at 10 µM (BT-549) of 74.8%, a growth at 10 µM (T47D) of 67% and a growth at 10 µM (MDA-MB-468) of 90.5%.
